Source: PubChem (several laboratories)
T cruzi inh = inhibitors of intracellular T. cruzi growth, primary screen, luminescence, NIH3T3 host cells. T. cruzi beta-gal in NIH3T3, 90 h. inhibition, % (concentration not given with the values). 1.4% of 300,000 active. AID 1885, 2009;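 active means mean inhibition across valid replicates above about 55%, limit read from the data; inconclusive means mean below that limit but half or more replicates reach it; inactive means mean below it, under half of replicates reach it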;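 further: signal also drops with host cell toxicity which is not excluded here; 0% = plate median of DMSO wells and 100% = zero luminescence signal; higher percent means less beta-gal luminescence so fewer parasites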
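compound dosing = single 50 nL compound addition per well in DMSO | material = NIH/3T3 host cells with β-galactosidase reporter T. cruzi | input = 5,000 host fibroblasts per well | timing = ≥90 h infection period, 3 h prior cell attachment | read-out basis = percent inhibition of parasite-derived β-gal signal | detection = GalScreen β-gal luminescence, detergent lysis, 60 min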
CSC inhib = cancer stem cell viability inhibitors, primary screen, luminescence. cancer stem cell-like cells viability. inhibition, % at 7.5 µM. 1.1% of 300,000 active. AID 2717, 2010; in the data active means inhibition above about 75%; inconclusive means no clear call, values can overlap the other calls; tested in HMLE shEcad cells
Calb FLC = C. albicans growth inhibition with fluconazole, primary screen, CaCi-2 strain, Alamar Blue fluorescence. C. albicans CaCi-2 + fluconazole, 48 h. growth inhibition, % (no concentration beside the values). 0.57% of 300,000 active;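 active means growth inhibition above about 58% in most replicates, limit read from the data, passing the limit was not always enough; inconclusive means exactly half the replicates above a set limit; inactive means most replicates below a set limit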;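 further: all wells also contain fluconazole at 8 µg/ml as a sub-toxic cotreatment; 0% = median of DMSO wells and 100% = median of geldanamycin control wells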
Mdm2 MdmX PPI = inhibitors of human Mdm2-MdmX association, primary screen, cell-based, luminescence, split luciferase, SaOS-2, uHTS. 3% of 330,000 active. inhibition, % at 8 µM. Protein Mdm4 (Homo sapiens) + E3 ubiquitin-protein ligase Mdm2 (Homo sapiens), …. SaOS-2 split-luciferase Mdm2/MdmX complementation;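 active means inhibition of at least 50% at 8 µM in the primary screen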
SKKanGAS inh = S. pyogenes SKKanGAS growth inhibitors in kanamycin, primary screen, streptokinase expression inhibitor project, SKKanGAS strain, BacTiter-Glo luminescence; 6 h; inhibition, % at 7.5 µM; 1.3% of 300,000 active; AID 1662, 2009;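 active means mean replicate score, as percent of positive control median, at least 50; inconclusive means mean below 50 but one replicate at or above 50; inactive means mean and every replicate below 50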;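 further: strain carries kanamycin resistance gene driven by streptokinase promoter and grows in 40 µg/ml kanamycin; loss of luminescence reflects streptokinase promoter inhibition or plain growth inhibition; 0% = median of DMSO wells and 100% = positive control at its reference dose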
Beta cell apopt = inhibitors of cytokine-induced beta cell apoptosis, primary screen, luminescence. INS-1E cytokine-induced death, ATP luminescence, 48 h; percent of positive-control rescue, neutral wells zero. protection from apoptosis, % (no concentration beside the values). 0.8% of 300,000 active. AID 435005, 2010;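 active means Every replicate reaches about 75%, or at least half do and their mean reaches it too, limit read from the data; inconclusive means At least half of replicates reach the limit but their mean does not; inactive means Under half of replicates reach the limit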;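 further: 0% = cytokine-treated negative control wells and 100% = positive control rescue; higher means more ATP so stronger rescue from cytokine killing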
Active calls of the source: *; ? = inconclusive; / = no result given. Sampled rows, rich in hits. Any-hit rate of the full collection: about 5.7%.

SMILES	T cruzi inh	CSC inhib	Calb FLC	Mdm2 MdmX PPI	SKKanGAS inh	Beta cell apopt
COC(=O)C(C)n1cnc2c(nnn2-c2cccc(OC)c2)c1=O (configuration not stated)	-2	-11	1	-22	10	-1
CCN1C(=O)/C(=C\c2ccncc2)SC1=Nc1ccc(C)c(C)c1	29	84*	3	25	13	8
Nc1cc(Cl)ccc1Oc1ccc2ccccc2c1	36	83*	-8	-6	-1	9
O=c1c(/C=N/OCc2ccc(Cl)cc2Cl)c[nH]n1-c1cccc(Cl)n1	12	94*	-2	13	9	-2
COc1ccc(-c2cc(=O)oc3cc(OCC(C)=O)ccc23)cc1	5	-5	10	12	49	2
CC1(C)CC(=O)C(C=NCC2CCN(C(=S)Nc3cccc(Cl)c3)CC2)=C(O)C1	-14	5	-3	18	1	0
CCOC(=O)C1=C(CNCCc2ccc(Cl)cc2)NC(=O)NC1c1ccc2c(c1)OCO2 (configuration not stated)	57*	/	-7	18	10	-3
CC(CC(=O)N1CCN(c2cccc(Cl)c2)CC1)S(=O)(=O)c1ccc2c(c1)NC(=O)CO2 (configuration not stated)	13	-8	-8	-3	1	80*
CC(=O)c1cccc(NC(=O)CCN2C(=O)C3C4CCC(C4)C3C2=O)c1 (configuration not stated)	-12	13	3	-5	1	2
COc1ccc(OC)c(-c2cc(C(=O)Nc3cccc(Cl)c3)no2)c1	55*	-9	-5	-30	-13	3
Cc1cc(NCCCn2ccnc2)n2nc(C)c(-c3ccc(Cl)cc3)c2n1	46	125*	51	32	8	48
NS(=O)(=O)c1ccc2nc(NC(=O)c3ccc4ncsc4c3)sc2c1	-4	5	/	-9	1	-2
CC(=O)Nc1cccc(NC(=O)c2cc(-c3cccnc3)nc3ccc(Cl)cc23)c1	26	13	20	37	18	24
CCNC(=O)Nc1cc(S(=O)(=O)Nc2ccc(OC)cc2)ccc1N1CCOCC1	/	-13	/	27	/	89*
CS(=O)(=O)c1ccc(C(=O)OCc2nnc(-c3ccccc3)o2)cc1[N+](=O)[O-]	76*	/	-16	/	9	/
CC(OC(=O)CCC(=O)c1ccc(F)cc1)C(=O)NC1CCCCC1C (configuration not stated)	24	-15	-8	24	15	-7
Cc1oc(-c2ccccc2Cl)nc1CN1CCCCC1c1cccnc1 (configuration not stated)	59*	-8	12	9	-10	2
Cc1ccc(N2CC(C(=O)OCC(=O)NNC(=O)c3ccccc3)CC2=O)cc1 (configuration not stated)	1	-10	3	-25	1	-7
CN(C(=O)CSc1nnc(-c2ccco2)o1)C1CCCCC1	4	-14	95*	-14	11	0
COc1ccccc1C(=O)NNC(=S)NC(=O)c1sc2ccccc2c1Cl	28	/	-8	44	94*	0
Cc1ccc(NC(=O)C(OC(=O)c2cnc(C)cn2)c2ccccc2)c([N+](=O)[O-])c1 (configuration not stated)	-5	-1	0	16	14	/
O=C(N/N=C/c1cc(Cl)ccc1O)c1cccnc1	0	31	20	31	85*	86*
COc1cc(OC)c2ccc(=O)oc2c1C(CCN1CCN(c2ccccc2)CC1)c1ccc(N(C)C)cc1 (configuration not stated)	-15	13	-11	28	2	-2
Cn1c(N)c(Sc2ccccc2[N+](=O)[O-])c(=O)n(C)c1=O	-5	-7	-2	-6	15	-5
COC(=O)c1ccc(/C=C/c2ccc3cccc(OC(C)=O)c3n2)cc1	33	28	24	-124	53*	5
SMILES	T cruzi inh	CSC inhib	Calb FLC	Mdm2 MdmX PPI	SKKanGAS inh	Beta cell apopt
O=C(C1=C[C@@H](c2csc3ccccc23)C[C@@H](OCc2ccc(CO)cc2)O1)N1CCN(Cc2ccccc2)CC1	68*	0	10	33	40	/
CCC(=O)N1CCN(c2ccc(Cl)cc2NC(=S)NC(=O)c2ccco2)CC1	14	-7	41	8	14	-9
COc1cc(CNCc2ccncc2)cc(OC)c1OC	-10	3	6	-2	1	1
Clc1ccc(Cl)c(OCCN2CCCC2)c1	6	-1	-12	6	5	/
O=C(CSCc1ccccc1Br)N/N=C/c1ccc2c(c1)OCO2	7	18	-3	27	32	2
CC(=O)/C(=C/N(C)C)C(=O)Nc1ccc(Cl)cc1Cl	11	1	29	4	3	1
COc1ccc2cc(C(=O)N3CCN(Cc4ccc5c(c4)OCO5)CC3)[nH]c2c1	16	-9	0	14	1	-6
O=[N+]([O-])c1ccc2c(c1)/C(=N\O)c1ccccc1-2	7	14	-1	24	32	12
O=C(O)C(c1ccccc1)N1C(=O)/C(=C\c2ccc(-c3ccccc3Cl)o2)SC1=S (configuration not stated)	-3	/	33	0	102*	/
CCCc1nc(SCc2ccccn2)c2c(=O)n(C)c(=O)n(C)c2n1	13	107*	-1	1	-10	11
CC1(C)COCN1S(=O)(=O)c1ccc(C(=O)Nc2nnc(-c3ccc(Cl)s3)o2)cc1	49	44	79*	15	101*	/
CCn1c(=NC(=O)CS(=O)(=O)c2ccccc2)sc2cccc(OC)c21	58*	5	-1	-11	-3	/
O=C(NCc1cccs1)C1CCCN1C(=O)Nc1ccccc1Cl (configuration not stated)	-14	-6	-1	-8	0	0
CCCOC(=O)c1c(NC(=O)C2C3C=CC(C3)C2C(=O)O)sc2c1CCC(C)C2 (configuration not stated)	6	0	52	-33	24	1
Brc1ccc(CSc2nnc(-c3cnccn3)n2Cc2ccco2)cc1	14	24	99*	12	2	-9
CCCCOC(=O)c1ccc(NC(=S)N2CCN(c3ncc4c(=O)c(C(=O)O)cn(CC)c4n3)CC2)cc1	4	21	-9	6	92*	3
CCOc1ccc(CN(C)CC(=O)Nc2cc(OC)c([N+](=O)[O-])cc2C)cc1	59*	-9	-23	24	-1	3
COc1cc(/C=C2\C(=N)N3N=C(S(=O)(=O)CC(C)C)SC3=NC2=O)ccc1OC(=O)c1ccco1	-8	2	46	5	34	-2
CC(=O)Nc1ccc(NC(=O)c2cc(-c3ccccc3)nc3ccccc23)cc1	6	/	0	13	10	/
COc1ccc(OCCOC(=O)CCS(=O)(=O)c2ccc(C)cc2)cc1	-6	-9	-7	21	-8	-4
O=C(Nc1ccc(S(=O)(=O)N2CCOCC2)cc1)c1ccc([N+](=O)[O-])s1	72*	63	/	37	3	90*
